Molecules are shown by their SMILES. In brackets after ≈: the same amount, converted by molar mass. A value given as a limit tells only on which side of the number the result lay.

MIC, viability and CC50 data for 4 compounds are collected here from ChEMBL document CHEMBL2401735, “Synthesis and cytotoxicity of novel (thiazol-2-yl)hydrazine derivatives as promising anti-Candida agents” (Eur J Med Chem, 2013).

One data set relates to Enterobacter sp. Briefly: Antibacterial activity against Enterobacter spp. assessed as growth inhibition after 18 to 22 hrs by broth microdilution method. Type of data set: functional. The essentials: (§1)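 Bacterial isolates subcultured for purity, identified conventionally. Broth microdilution per NCCLS in Mueller-Hinton II broth; plates with growth control (no compound) and medium-only control, incubated 18-22 h at 35 °C. MIC taken as lowest concentration giving complete growth inhibition by unaided eye.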
Background: Broth dilution looks for growth in wells or tubes with falling amounts of substance.

Another data set has as its system Escherichia coli. Briefly: Antibacterial activity against Escherichia coli assessed as growth inhibition after 18 to 22 hrs by broth microdilution method. Type of data set: functional. The essentials:
as §1

A short description of data set [1]: Cytotoxicity against human Hep2 cells assessed as cell survival fraction at 50 ug/ml after 24 hrs by trypan blue exclusion assay (reference value: 97 to 98%). The note with it: HEp-2 cells, read-out: Survival. Type of data set: cell-based.
In the next data set the test system is Candida albicans. Nature of the data set: Anticandida activity against Candida albicans clinical isolate assessed as growth inhibition after 24 hrs by broth microdilution method. The data set is classed as functional. The essentials:
(§2)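 Clinical Candida isolates subcultured for purity and optimal growth before testing; compounds dissolved in DMSO. Broth microdilution per NCCLS in Sabouraud dextrose broth, serial dilutions, inoculum about 10³/mL, with growth control and medium-only control; 24 h incubation at 37 °C. MIC is the lowest concentration giving complete visible inhibition.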

In a further data set the test system is Candida parapsilosis. Nature of the data set: Anticandida activity against Candida parapsilosis clinical isolate assessed as growth inhibition after 24 hrs by broth microdilution method. Type of data set: functional. Conditions: Lodderomyces parapsilosis. The essentials: as §2
A short description of data set [2]: Cytotoxicity against human Hep2 cells assessed as cell survival fraction at 0.05 ug/ml after 24 hrs by trypan blue exclusion assay (reference value: 97 to 98%). Type of data set: cell-based. Conditions: HEp-2 cells, read-out: Survival.
Another data set concerns Candida tropicalis. Nature of the data set: Anticandida activity against Candida tropicalis clinical isolate assessed as growth inhibition after 24 hrs by broth microdilution method. Type of data set: functional. The essentials: as §2
In the next data set the test system is Nakaseomyces glabratus. Briefly: Anticandida activity against Candida glabrata clinical isolate assessed as growth inhibition after 24 hrs by broth microdilution method. Type of data set: functional. The essentials: as §2
Data set [3] is described as follows: Cytotoxicity against human Hep2 cells assessed as cell survival fraction at 5 ug/ml after 24 hrs by trypan blue exclusion assay (reference value: 97 to 98%). The data set is classed as cell-based. The note with it: HEp-2 cells, read-out: Survival.
The subject of another data set is Pichia kudriavzevii. Briefly: Anticandida activity against Candida krusei clinical isolate assessed as growth inhibition after 24 hrs by broth microdilution method. Type of data set: functional. The essentials: as §2
Another data set concerns [Candida] sake. Nature of the data set: Anticandida activity against Candida sake clinical isolate assessed as growth inhibition after 24 hrs by broth microdilution method. The data set is classed as functional. The note with it: Fermentozyma sake. The essentials: as §2
Another data set relates to Staphylococcus aureus. Nature of the data set: Antibacterial activity against Staphylococcus aureus assessed as growth inhibition after 18 to 22 hrs by broth microdilution method. The data set is classed as functional. The essentials:
as §1

A short description of data set [4]: Cytotoxicity against human Hep2 cells assessed as cell survival fraction at 100 ug/ml after 24 hrs by trypan blue exclusion assay (reference value: 97 to 98%). Type of data set: cell-based. Conditions: HEp-2 cells, read-out: Survival.
The subject of the next data set is Klebsiella oxytoca. Briefly: Antibacterial activity against Klebsiella oxytoca assessed as growth inhibition after 18 to 22 hrs by broth microdilution method. Type of data set: functional. The essentials:
as §1

Another data set concerns Staphylococcus warneri. Briefly: Antibacterial activity against Staphylococcus warneri assessed as growth inhibition after 18 to 22 hrs by broth microdilution method. The data set is classed as functional. The essentials:
as §1

The test system of data set [5] is Streptococcus alpha-hemolyticus. Nature of the data set: Antibacterial activity against Streptococcus alpha-hemolyticus assessed as growth inhibition after 18 to 22 hrs by broth microdilution method.
In another data set the test system is Enterococcus faecalis. Briefly: Antibacterial activity against […] assessed as growth inhibition after 18 to 22 hrs by broth microdilution method. The data set is classed as functional. The essentials:
as §1

Data set [6] in a line: Cytotoxicity against human Hep2 cells assessed as cell survival fraction at 0.5 ug/ml after 24 hrs by trypan blue exclusion assay (reference value: 97 to 98%). The data set is classed as cell-based. Conditions: HEp-2 cells, read-out: Survival.
The nature of data set [7]: Cytotoxicity against human Hep2 cells assessed as cell survival fraction at 0.005 ug/ml after 24 hrs by trypan blue exclusion assay (reference value: 97 to 98%). The data set is classed as cell-based. Conditions: HEp-2 cells, read-out: Survival.
The nature of data set [8]: Cytotoxicity against human Hep2 cells assessed as cell survival fraction at 10 ug/ml after 24 hrs by trypan blue exclusion assay (reference value: 97 to 98%). Type of data set: cell-based. Conditions: HEp-2 cells, read-out: Survival.
Data set [9] is described as follows: Cytotoxicity against human Hep2 cells assessed as reduction of cell viability after 24 hrs by trypan blue exclusion assay. Type of data set: cell-based. The note with it: HEp-2 cells. The essentials:
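Hep2 cells in DMEM with 10% FBS, penicillin-streptomycin, 5% CO₂, 37 °C. Cells at 1 × 10⁵/mL exposed 24 h to seven concentrations (0.005-100 µg/mL), DMSO ≤0.5% final; controls were medium alone, DMSO, and 1 mM sodium nitroprusside. Cells scraped, allowed 30 min recovery, mixed 1:1 with 0.4% trypan blue, counted by hemocytometer by two operators.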

The subject of the next data set is Proteus mirabilis. Nature of the data set: Antibacterial activity against Proteus mirabilis assessed as growth inhibition after 18 to 22 hrs by broth microdilution method. Type of data set: functional. The essentials:
as §1

A word on the MIC: it is the lowest concentration that inhibits growth of the organism. As usually defined, the CC50 is the concentration at which the toxic effect on the cells reaches its halfway point. In the case of `C/C(=N\Nc1nc(-c2ccc(Cl)cc2Cl)cs1)C1CCCCC1`, the MIC in the data set on Enterobacter sp. was more than 256 µg/mL; with Escherichia coli it was more than 256 µg/mL; with Candida albicans it was 0.25 µg/mL (≈ 0.679 µM); in the data set on Candida parapsilosis it was 2 µg/mL (≈ 5.43 µM); with Candida tropicalis, 2 µg/mL (≈ 5.43 µM); with Nakaseomyces glabratus it was 2 µg/mL (≈ 5.43 µM). Also, the MIC with Pichia kudriavzevii was 2 µg/mL (≈ 5.43 µM); in data set [Candida] sake, 2 µg/mL (≈ 5.43 µM); in the data set on Staphylococcus aureus, more than 256 µg/mL; with Klebsiella oxytoca, more than 256 µg/mL; in the data set with Staphylococcus warneri, more than 256 µg/mL; in [5] it was more than 256 µg/mL. Besides, the MIC with Enterococcus faecalis and in the data set with Proteus mirabilis was more than 256 µg/mL in each case. The viability at 24 h, 50 ug/ml in data set [1] came out at 0%. In addition, in data set [2], the viability at 24 h, 0.05 ug/ml amounted to 96%. Also, in [3], the viability at 24 h, 5 ug/ml worked out at 94%. Moreover, in [4], the viability at 24 h, 100 ug/ml was found to be 0%. Further, the viability at 24 h, 0.5 ug/ml in data set [6] came to 95%. Further, in [7], the viability at 24 h, 0.005 ug/ml was 97.2%. Further, the viability at 24 h, 10 ug/ml in data set [8] came to 88%. For the same compound, in data set [9], the cytotoxic concentration (CC50) at 24 h was 42 µg/mL (≈ 114 µM).

For the compound `C=CCC/C(C)=N/Nc1nc(-c2ccc(OC)cc2)cs1`, the minimum inhibitory concentration (MIC) in the data set on Enterobacter sp. was more than 256 µg/mL; in the data set with Escherichia coli it was more than 256 µg/mL; in the data set with Candida albicans, 0.5 µg/mL (≈ 1.66 µM); in the data set with Candida parapsilosis, 2 µg/mL (≈ 6.64 µM); in the data set on Candida tropicalis, 2 µg/mL (≈ 6.64 µM); with Nakaseomyces glabratus it was 0.5 µg/mL (≈ 1.66 µM). Also, the MIC was 2 µg/mL (≈ 6.64 µM) with Pichia kudriavzevii; 2 µg/mL (≈ 6.64 µM) in data set [Candida] sake; more than 256 µg/mL with Staphylococcus aureus; more than 256 µg/mL in the data set with Klebsiella oxytoca; more than 256 µg/mL with Staphylococcus warneri; more than 256 µg/mL in data set [5]. Further, the minimum inhibitory concentration (MIC) in the data set with Enterococcus faecalis and in the data set on Proteus mirabilis was more than 256 µg/mL throughout. Moreover, the viability at 24 h, 50 ug/ml in data set [1] was determined as 0%. Also, in data set [2], the viability at 24 h, 0.05 ug/ml was found to be 91.2%. The viability at 24 h, 5 ug/ml in data set [3] was determined as 84%. Moreover, the viability at 24 h, 100 ug/ml in data set [4] is 0%. In addition, the viability at 24 h, 0.5 ug/ml in data set [6] was 83%. In [7], the viability at 24 h, 0.005 ug/ml turned out to be 94%. Also, the viability at 24 h, 10 ug/ml in data set [8] came out at 72.4%. For the same compound, the CC50 at 24 h in [9] was determined as 35 µg/mL (≈ 116 µM).

`CCCC/C(CC)=N/Nc1nc(-c2ccc(OC)cc2)cs1`: the MIC was more than 256 µg/mL with Enterobacter sp.; more than 256 µg/mL in the data set with Escherichia coli; 0.25 µg/mL (≈ 0.788 µM) with Candida albicans; 2 µg/mL (≈ 6.3 µM) with Candida parapsilosis; 2 µg/mL (≈ 6.3 µM) with Candida tropicalis; 0.5 µg/mL (≈ 1.58 µM) with Nakaseomyces glabratus. The minimum inhibitory concentration (MIC) with Pichia kudriavzevii was 2 µg/mL (≈ 6.3 µM); in data set [Candida] sake it was 2 µg/mL (≈ 6.3 µM); in the data set on Staphylococcus aureus it was more than 256 µg/mL; in the data set on Klebsiella oxytoca, more than 256 µg/mL; in the data set on Staphylococcus warneri it was more than 256 µg/mL; in data set [5], more than 256 µg/mL. Moreover, the minimum inhibitory concentration (MIC) in the data set with Enterococcus faecalis and in the data set on Proteus mirabilis was more than 256 µg/mL in each case. The viability at 24 h, 50 ug/ml in data set [1] came to 0%. Further, the viability at 24 h, 0.05 ug/ml in [2] is 90.2%. The viability at 24 h, 5 ug/ml in [3] worked out at 81%. Besides, in [4], the viability at 24 h, 100 ug/ml came out at 0%. In data set [6], the viability at 24 h, 0.5 ug/ml came out at 84%. For the same compound, in data set [7], the viability at 24 h, 0.005 ug/ml came to 93%. For the same compound, the viability at 24 h, 10 ug/ml in data set [8] is 70.2%. In addition, the CC50 at 24 h in data set [9] stood at 35 µg/mL (≈ 110 µM).

For the compound `CCC/C(C)=N/Nc1nc(-c2ccc(OC)cc2)cs1`, the MIC in the data set on Enterobacter sp. was more than 256 µg/mL; with Escherichia coli, more than 256 µg/mL; in the data set with Candida albicans, 0.25 µg/mL (≈ 0.864 µM); with Candida parapsilosis, 2 µg/mL (≈ 6.91 µM); in the data set with Candida tropicalis, 2 µg/mL (≈ 6.91 µM); with Nakaseomyces glabratus, 2 µg/mL (≈ 6.91 µM). Further, the minimum inhibitory concentration (MIC) in the data set on Pichia kudriavzevii was 2 µg/mL (≈ 6.91 µM); in data set [Candida] sake it was 2 µg/mL (≈ 6.91 µM); with Staphylococcus aureus, more than 256 µg/mL; with Klebsiella oxytoca, more than 256 µg/mL; in the data set with Staphylococcus warneri, more than 256 µg/mL; in data set [5], more than 256 µg/mL. Also, the MIC in the data set on Enterococcus faecalis and with Proteus mirabilis was more than 256 µg/mL in each case. For the same compound, the viability at 24 h, 50 ug/ml in data set [1] was 0%. In addition, the viability at 24 h, 0.05 ug/ml in [2] is 90%. Further, in [3], the viability at 24 h, 5 ug/ml came to 83%. Also, in data set [4], the viability at 24 h, 100 ug/ml amounted to 0%. The viability at 24 h, 0.5 ug/ml in [6] turned out to be 88%. Further, the viability at 24 h, 0.005 ug/ml in data set [7] amounted to 92%. The viability at 24 h, 10 ug/ml in data set [8] amounted to 75.5%. The CC50 at 24 h in data set [9] amounted to 36 µg/mL (≈ 124 µM).
